Test results reported in ChEMBL document CHEMBL1123914, “6-Methylergoline-8-carboxylic acid esters as serotonin antagonists: N1-substituent effects on 5HT2 receptor affinity” (J Med Chem, 1987).

Experiments:
[1] = target: T1, Serotonin 2 (5-HT2) receptor (Rattus norvegicus) (UniProt P30994+P08909+P14842); assay: Affinity towards 5-hydroxytryptamine 2 receptor by measuring its ability to antagonize serotonin-induced contractions in the rat jugular vein.
Summary of the method: (§1)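 Rat external jugular vein rings, cannulated and mounted between two L-shaped needles on a force transducer in Krebs bicarbonate buffer. Tissues equilibrated 1–2 h. After control cumulative serotonin contraction curves, vessels were incubated with antagonist for 1 h and the serotonin curves repeated. K_B = [B]/(dose ratio − 1), where dose ratio is agonist ED50 with antagonist over control ED50. Reported as −log K_B.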

[2] = target: T1, Serotonin 2 (5-HT2) receptor (Rattus norvegicus); assay: Affinity towards 5-hydroxytryptamine 2 receptor by measuring its ability to antagonize serotonin-induced contractions in the rat jugular vein; no appreciable 5-HT2 receptor affinity; summary of the method: as §1

T1 sequence (P08909 whole entry, looked up): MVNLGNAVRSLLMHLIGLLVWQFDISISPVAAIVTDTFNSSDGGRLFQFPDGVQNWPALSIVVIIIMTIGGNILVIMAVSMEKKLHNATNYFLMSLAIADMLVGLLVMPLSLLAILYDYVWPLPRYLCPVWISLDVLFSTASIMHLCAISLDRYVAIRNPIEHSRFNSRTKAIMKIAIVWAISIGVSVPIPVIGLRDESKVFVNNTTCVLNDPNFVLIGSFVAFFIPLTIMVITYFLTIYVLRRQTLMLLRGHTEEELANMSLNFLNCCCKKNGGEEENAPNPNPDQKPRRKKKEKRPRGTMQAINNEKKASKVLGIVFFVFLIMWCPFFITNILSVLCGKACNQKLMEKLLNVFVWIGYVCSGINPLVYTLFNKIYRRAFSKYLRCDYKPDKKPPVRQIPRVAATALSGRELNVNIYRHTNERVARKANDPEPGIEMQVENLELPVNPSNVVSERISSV
T1 sequence (P14842 whole entry, looked up): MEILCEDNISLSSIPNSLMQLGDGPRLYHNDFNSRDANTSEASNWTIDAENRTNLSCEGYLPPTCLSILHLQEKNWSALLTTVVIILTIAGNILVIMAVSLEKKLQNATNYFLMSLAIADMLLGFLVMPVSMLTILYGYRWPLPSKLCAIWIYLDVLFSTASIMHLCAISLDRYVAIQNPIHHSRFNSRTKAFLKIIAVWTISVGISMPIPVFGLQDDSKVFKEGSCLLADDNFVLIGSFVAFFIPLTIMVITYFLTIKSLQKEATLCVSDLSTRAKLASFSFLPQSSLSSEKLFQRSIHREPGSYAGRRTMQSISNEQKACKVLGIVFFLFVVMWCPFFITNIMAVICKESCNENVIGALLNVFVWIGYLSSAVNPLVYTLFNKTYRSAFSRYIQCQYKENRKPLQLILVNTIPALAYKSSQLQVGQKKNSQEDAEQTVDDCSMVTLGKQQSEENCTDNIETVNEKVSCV
T1 sequence (P30994 whole entry, looked up): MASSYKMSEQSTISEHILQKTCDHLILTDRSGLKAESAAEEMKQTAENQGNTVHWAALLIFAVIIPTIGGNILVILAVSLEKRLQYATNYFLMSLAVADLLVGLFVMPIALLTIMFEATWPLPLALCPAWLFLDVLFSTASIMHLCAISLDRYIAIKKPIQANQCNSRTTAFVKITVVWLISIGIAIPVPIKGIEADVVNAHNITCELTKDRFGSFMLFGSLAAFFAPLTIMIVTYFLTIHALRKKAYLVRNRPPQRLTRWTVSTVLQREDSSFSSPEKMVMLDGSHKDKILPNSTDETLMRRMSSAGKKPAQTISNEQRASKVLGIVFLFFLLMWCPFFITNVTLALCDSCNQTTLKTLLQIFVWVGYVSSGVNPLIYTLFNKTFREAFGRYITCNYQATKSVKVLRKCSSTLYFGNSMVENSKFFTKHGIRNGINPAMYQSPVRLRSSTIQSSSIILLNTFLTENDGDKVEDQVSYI

Compound | -Log KB [1] | -Log KB [2]
CC(O)C(C)OC(=O)C1CC2c3cccc4c3c(cn4Cc3ccccc3)CC2N(C)C1 (stereo not given) | 7.37 | –
CCc1c(C)[nH]c2ccc(N(C)C)cc12 | 4.93 | –
CCCn1cc2c3c(cccc31)C1CC(C(=O)OC(C)C(C)O)CN(C)C1C2 (stereo not given) | 8.34 | –
COC(=O)C1CC2c3cccc4c3c(cn4Cc3ccccc3)CC2N(C)C1 (stereo not given) | 7.64 | –
CN1CC(C(=O)OCCO)CC2c3cccc4c3c(cn4Cc3ccccc3)CC21 (stereo not given) | 8.12 | –
C=CCn1cc2c3c(cccc31)C1CC(C(=O)OC)CN(C)C1C2 (stereo not given) | 7.89 | –
CC(O)C(C)OC(=O)C1CC2c3cccc4c3c(cn4C(C)C)CC2N(C)C1 (stereo not given) | 9.76 | –
CC(C)n1cc2c3c(cccc31)C1CC(C(=O)OCCO)CN(C)C1C2 (stereo not given) | 9.13 | –
CCn1cc2c3c(cccc31)C1CC(C(=O)OC)CN(C)C1C2 (stereo not given) | 8.12 | –
CCC(CC)n1cc2c3c(cccc31)C1CC(C(=O)OC)CN(C)C1C2 (stereo not given) | – | < 7
CC(O)C(C)OC(=O)C1CC2c3cccc4c3c(cn4C)CC2N(C)C1 (stereo not given) | 9.26 | –
CCc1c(C)n(C)c2ccc(N(C)C)cc12 | 6.51 | –
C=CCn1cc2c3c(cccc31)C1CC(C(=O)OCCO)CN(C)C1C2 (stereo not given) | 8.17 | –
COC(=O)C1CC2c3cccc4c3c(cn4C)CC2N(C)C1 (stereo not given) | 8.23 | –
CCc1c(C)n(CC)c2ccc(N(C)C)cc12 | 6.45 | –
CC(C)Cn1cc2c3c(cccc31)C1CC(C(=O)OC(C)C(C)O)CN(C)C1C2 (stereo not given) | 7.53 | –
CC(C)Cn1cc2c3c(cccc31)C1CC(C(=O)OCCO)CN(C)C1C2 (stereo not given) | 7.42 | –
CN1CC(C(=O)OCCO)CC2c3cccc4c3c(cn4C)CC21 (stereo not given) | 8.63 | –
CC(O)C(C)OC(=O)C1CC2c3cccc4c3c(cn4C3CCCCCC3)CC2N(C)C1 (stereo not given) | 7.45 | –
CCn1cc2c3c(cccc31)C1CC(C(=O)OC(C)C(C)O)CN(C)C1C2 (stereo not given) | 8.9 | –
CCCn1cc2c3c(cccc31)C1CC(C(=O)OC)CN(C)C1C2 (stereo not given) | 7.72 | –
CCCCCCCCn1cc2c3c(cccc31)C1CC(C(=O)OC(C)C(C)O)CN(C)C1C2 (stereo not given) | < 7 | –
CC(O)C(C)OC(=O)C1CC2c3cccc4c3c(cn4C3CCCC3)CC2N(C)C1 (stereo not given) | – | < 7
CC(O)C(C)OC(=O)C1CC2c3cccc4[nH]cc(c34)CC2N(C)C1 (stereo not given) | 8.42 | –
COC(=O)C1CC2c3cccc4c3c(cn4C(C)C)CC2N(C)C1 (stereo not given) | 8.29 | –
CCc1c(C)n(C(C)C)c2ccc(N(C)C)cc12 | 7.28 | –
COC(=O)C1CC2c3cccc4[nH]cc(c34)CC2N(C)C1 (stereo not given) | 8.1 | –
CN1CC(C(=O)OCCO)CC2c3cccc4[nH]cc(c34)CC21 (stereo not given) | 7.62 | –
COC(=O)C1CC2c3cccc4c3c(cn4CC(C)C)CC2N(C)C1 (stereo not given) | 7.57 | –
CCC(CC)n1cc2c3c(cccc31)C1CC(C(=O)OC(C)C(C)O)CN(C)C1C2 (stereo not given) | – | < 7
